Reference: ChEMBL document CHEMBL3124890, “SAR studies on trisubstituted benzimidazoles as inhibitors of Mtb FtsZ for the development of novel antitubercular agents” (J Med Chem, 2013)
Values after ≈ are worked out from the molar mass of the structure shown.

Tests used:
[1] = test system: Mycobacterium tuberculosis; experiment: […]; assay type: functional
In short: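 Strains were grown at 37 °C in 7H9 Middlebrook broth with 10% OADC, 0.05% Tween and 0.2% glycerol. Compounds were dissolved in DMSO and serially diluted 2-fold, then bacteria were added. Plates were incubated 6 days at 37 °C, then 24 h more with Alamar Blue. MIC was the lowest concentration (μg/mL) that prevented the colour change. Run in triplicate.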

Vero = experiment: Cytotoxicity against Vero cells after 3 days by Alamar Blue assay; assay type: cell-based; conditions: Chlorocebus sabaeus, 72 h
In short: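 Vero (African green monkey kidney epithelial) cells were grown without CO₂ in L15 with antibiotics and heat-inactivated calf serum. Cells in medium with 2X Alamar Blue were added at 1.3×10^4 cells/well to 2-fold serial drug dilutions. Plates were incubated 3 days at 37 °C, and IC50 was calculated per the manufacturer's directions.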

SMILES	MIC ([1]; H37Rv, 144 h) [µg/mL]	IC50 (Vero) [µg/mL]	MIC ([1]; W210, 144 h) [µg/mL]
CCN(CC)c1cc2[nH]c(C3CCCCC3)nc2cc1NC(=O)c1ccc(N(C)C)cc1	12.5 (≈ 28.8 µM)	–	–
CCCCOC(=O)Nc1cc2nc(C3CCCCC3)[nH]c2cc1N1CCCC1	0.39 (≈ 1.01 µM)	–	–
O=C(CCc1ccccc1)Nc1cc2nc(C3CCCCC3)[nH]c2cc1N1CCCC1	12.5 (≈ 30 µM)	> 100	–
CCCCOC(=O)Nc1cc2nc(C3CCCCC3)[nH]c2cc1N(CC)CC	–	> 100	1.25 (≈ 3.23 µM)
CCCOCC(=O)Nc1cc2nc(C3CCCCC3)[nH]c2cc1N(CC)CC	25 (≈ 64.7 µM)	> 100	–
CN(C)c1cc2[nH]c(C3CCCCC3)nc2cc1NC(=O)c1ccc(Br)cc1	0.31 (≈ 0.702 µM)	> 100	–
CCN(CC)c1cc2[nH]c(C3CCCCC3)nc2cc1NC(=O)c1cnccn1	10 (≈ 25.5 µM)	> 100	–
CCN(CC)c1cc2[nH]c(C3CCCCC3)nc2cc1NC(=O)c1cccc(Br)c1	> 100	> 100	–
CCOc1ccc(C(=O)Nc2cc3nc(C4CCCCC4)[nH]c3cc2N(CC)CC)cc1	> 100	> 100	–
CCCc1ccc(C(=O)Nc2cc3nc(C4CCCCC4)[nH]c3cc2N(CC)CC)cc1	> 100	–	–
NNC(=O)c1ccncc1 [ISONIAZID]	0.013 (≈ 0.0948 µM)	–	0.01 (≈ 0.0729 µM)
CCN(CC)c1cc2[nH]c(C3CCCCC3)nc2cc1NC(=O)c1ccc(OC)cc1	1.56 (≈ 3.71 µM)	–	–
CN(C)c1cc2[nH]c(C3CCCCC3)nc2cc1NC(=O)c1ccc(F)cc1F	0.31 (≈ 0.778 µM)	> 100	–
CN(C)c1cc2[nH]c(C3CCCCC3)nc2cc1NC(=O)OCc1ccccc1	0.16 (≈ 0.408 µM)	> 100	–
CCCCNC(=O)Nc1cc2nc(C3CCCCC3)[nH]c2cc1N(CC)CC	> 100	> 100	–
O=C(Nc1cc2nc(C3CCCCC3)[nH]c2cc1N1CCCC1)c1ccccc1	6.25 (≈ 16.1 µM)	> 100	–
CN(C)c1cc2[nH]c(C3CCCCC3)nc2cc1NC(=O)c1ccc(C(C)(C)C)cc1	1.56 (≈ 3.73 µM)	> 100	–
CCCCOC(=O)Nc1cc2nc(C3CCCCC3)[nH]c2cc1N(C)CCN(C)C	> 100	> 100	–
CCCN(CCC)c1cc2[nH]c(C3CCCCC3)nc2cc1NC(=O)c1ccccc1	> 100	> 100	–
CN(C)c1cc2[nH]c(C3CCCCC3)nc2cc1NC(=O)c1cccs1	5 (≈ 13.6 µM)	> 100	–
O=C(Nc1cc2nc(C3CCCCC3)[nH]c2cc1N1CCCC1)c1ccc(Br)cc1	1.56 (≈ 3.34 µM)	> 100	–

SMILES	MIC ([1]; H37Rv, 144 h) [µg/mL]	IC50 (Vero) [µg/mL]	MIC ([1]; W210, 144 h) [µg/mL]
COCCOC(=O)Nc1cc2nc(C3CCCCC3)[nH]c2cc1N1CCCC1	3.13 (≈ 8.1 µM)	> 100	–
Cc1ccc(C(=O)Nc2cc3nc(C4CCCCC4)[nH]c3cc2N2CCCC2)cc1	3.13 (≈ 7.78 µM)	> 100	–
CCCOCC(=O)Nc1cc2nc(C3CCCCC3)[nH]c2cc1N(C)C	6.25 (≈ 17.4 µM)	< 50	–
CN(C)c1cc2[nH]c(C3CCCCC3)nc2cc1NC(=O)c1ccc(OC(F)F)cc1	0.31 (≈ 0.723 µM)	> 100	–
CCCCCC(=O)Nc1cc2nc(C3CCCCC3)[nH]c2cc1N(CC)CC	12.5 (≈ 32.5 µM)	–	–
CCCCCC(=O)Nc1cc2nc(C3CCCCC3)[nH]c2cc1N1CCCC1	6.25 (≈ 16.3 µM)	> 100	–
COc1ccc(CC(=O)Nc2cc3nc(C4CCCCC4)[nH]c3cc2N(C)C)cc1	> 100	> 100	–
CCCCOC(=O)Nc1cc2nc(C3CCCCC3)[nH]c2cc1N(CC)CCN(CC)CC	50 (≈ 109 µM)	> 50	–
CN(C)c1cc2[nH]c(C3CCCCC3)nc2cc1NC(=O)c1ccco1	6.25 (≈ 17.7 µM)	> 100	–
CCCc1ccc(C(=O)Nc2cc3nc(C4CCCCC4)[nH]c3cc2N(C)C)cc1	0.63 (≈ 1.56 µM)	> 100	–
CCN(CC)c1cc2[nH]c(C3CCCCC3)nc2cc1NC(=O)OCCOCCOC	12.5 (≈ 28.9 µM)	> 100	–
COc1ccc(C(=O)Nc2cc3nc(C4CCCCC4)[nH]c3cc2N2CCCC2)cc1	6.25 (≈ 14.9 µM)	> 100	–
CCN(CC)c1cc2[nH]c(C3CCCCC3)nc2cc1NC(=O)c1ccc(F)cc1F	> 100	> 100	–
CCOCCOC(=O)Nc1cc2nc(C3CCCCC3)[nH]c2cc1N1CCCC1	1.56 (≈ 3.89 µM)	> 100	–
CCCCCC(=O)Nc1cc2nc(C3CCCCC3)[nH]c2cc1N(C)C	1.25 (≈ 3.51 µM)	> 100	–
CCc1ccc(C(=O)Nc2cc3nc(C4CCCCC4)[nH]c3cc2N(CC)CC)cc1	1.56 (≈ 3.73 µM)	> 100	–
CCCCNC(=O)Nc1cc2nc(C3CCCCC3)[nH]c2cc1N1CCCC1	25 (≈ 65.2 µM)	> 100	–
CCOCCOC(=O)Nc1cc2nc(C3CCCCC3)[nH]c2cc1N(C)C	0.31 (≈ 0.828 µM)	> 100	–
CN(C)c1cc2[nH]c(C3CCCCC3)nc2cc1NC(=O)c1ccc(F)cc1	0.63 (≈ 1.66 µM)	> 100	–
O=C(Nc1cc2nc(C3CCCCC3)[nH]c2cc1N1CCCC1)OCC(F)(F)F	0.31 (≈ 0.755 µM)	> 100	–
CN(C)c1cc2[nH]c(C3CCCCC3)nc2cc1NC(=O)c1ccc(OC(F)(F)F)cc1	0.16 (≈ 0.358 µM)	> 100	–

SMILES	MIC ([1]; H37Rv, 144 h) [µg/mL]	IC50 (Vero) [µg/mL]	MIC ([1]; W210, 144 h) [µg/mL]
CN(C)c1cc2[nH]c(C3CCCCC3)nc2cc1NC(=O)c1cccc(Br)c1	3.13 (≈ 7.09 µM)	> 100	–
CCCOCC(=O)Nc1cc2nc(C3CCCCC3)[nH]c2cc1N1CCCC1	12.5 (≈ 32.5 µM)	> 100	–
CCN(CC)c1cc2[nH]c(C3CCCCC3)nc2cc1NC(=O)OCC(F)(F)F	1.56 (≈ 3.78 µM)	> 100	–
CCN(CC)c1cc2[nH]c(C3CCCCC3)nc2cc1NC(=O)c1ccc(Br)cc1	100 (≈ 213 µM)	> 100	–
CCCNC(=O)Nc1cc2nc(C3CCCCC3)[nH]c2cc1N(CC)CC	> 100	> 100	–
CCN(CC)c1cc2[nH]c(C3CCCCC3)nc2cc1NC(=O)c1ccc(OC(F)(F)F)cc1	> 100	> 100	–
CCCNC(=O)Nc1cc2nc(C3CCCCC3)[nH]c2cc1N1CCCC1	100 (≈ 271 µM)	> 100	–
O=C(NCc1ccccc1)Nc1cc2nc(C3CCCCC3)[nH]c2cc1N1CCCC1	25 (≈ 59.9 µM)	> 100	–
C=Cc1cccc(C(=O)Nc2cc3nc(C4CCCCC4)[nH]c3cc2N(CC)CC)c1	25 (≈ 60 µM)	> 100	–
CCN(CC)c1cc2[nH]c(C3CCCCC3)nc2cc1NC(=O)c1ccc(F)cc1	> 100	> 100	–
Cc1ccc(C(=O)Nc2cc3nc(C4CCCCC4)[nH]c3cc2N(C)C)cc1	0.31 (≈ 0.823 µM)	> 100	–
CCN(CC)c1cc2[nH]c(C3CCCCC3)nc2cc1NC(=O)NCc1ccccc1	> 100	> 100	–
CCCCOC(=O)Nc1cc2nc(C3CCCCC3)[nH]c2cc1N(CC)CCN(C)C	100 (≈ 233 µM)	> 100	–
CCCCOC(=O)Nc1cc2nc(C3CCCCC3)[nH]c2cc1N(CCC)CCC	6.25 (≈ 15.1 µM)	> 100	–
CCN(CC)c1cc2[nH]c(C3CCCCC3)nc2cc1NC(=O)c1ccc(OC(F)F)cc1	> 100	> 100	–
CCCN(CCC)c1cc2[nH]c(C3CCCCC3)nc2cc1NC(=O)OCc1ccccc1	> 100	> 100	–
COc1ccc(C(=O)Nc2cc3nc(C4CCCCC4)[nH]c3cc2N(C)C)cc1	0.31 (≈ 0.79 µM)	> 100	–
CN(C)c1cc2[nH]c(C3CCCCC3)nc2cc1NC(=O)c1ccccc1	1.56 (≈ 4.3 µM)	> 100	–
CCOCCOC(=O)Nc1cc2nc(C3CCCCC3)[nH]c2cc1N(CC)CC	1.56 (≈ 3.88 µM)	> 100	–
O=C(Nc1cc2nc(C3CCCCC3)[nH]c2cc1N1CCCC1)OCc1ccccc1	3.13 (≈ 7.48 µM)	–	–
